For the data set, the system named is MS2 coat protein. Nature of the data set: apparent Kd, MS2 coat protein; higher = weaker binding; RNA-MaP array. In a few lines: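 With or without input ligand, designed RNAs transcribed on an Illumina sequencing chip from sequenced DNA templates were incubated at room temperature with fluorescently labeled MS2 coat protein at 1.5 nM to 3 μM. The buffer was Tris-HCl pH 7.5 with KCl, MgCl2, BSA, DTT, tRNA and Tween20, and incubation ran 0.8–1.5 h at the lowest and 10–20 min at the highest concentrations. Apparent Kd is reported as the median of fits to binding curves from individual clusters. Designs measured on fewer than 10 clusters are not included.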

The mark [1] stands for this setting: designed as: OFF switch for flavin mononucleotide, no ligand.
Where [2] appears, read: ligand present: flavin mononucleotide, designed as: OFF switch for flavin mononucleotide.
Setting [3] is: designed as: ON switch for flavin mononucleotide, no ligand.
The mark [4] stands for this setting: ligand present: flavin mononucleotide, designed as: ON switch for flavin mononucleotide.
Where [5] appears, read: designed as: OFF switch for theophylline, no ligand.
[6] abbreviates: ligand present: theophylline, designed as: OFF switch for theophylline.
Setting [7] is: designed as: ON switch for theophylline, no ligand.
Setting [8] is: ligand present: theophylline, designed as: ON switch for theophylline.

As a reminder, the apparent Kd is the concentration giving half-maximal binding under the conditions of the assay. With “GCUCCGCUAGCAGGAUAUGUAGGGGGAUUAUUGAUUGGGCGUAACAUGAGGAUCACCCAUGUUCCACAGAAGGGCUGGAGAAGA”, the “apparent Kd” value was found to be 0.107 µM under setting [1] and 0.0683 µM under setting [2]. With “ACAUGAGGAUCACCCAUGUCGAAGCACGCGCCACCUUCAAGCAGAAGGAAGUGACAAGUACUAGCUUAGGAUAUGCUCAAAGGU”, the “apparent Kd” value reads like this: under setting [3], 0.0123 µM; under setting [4], 0.007 µM. Taken in the same sequence, the figures for “UAGAGCUCGCAAGGAUAUAACGCACAGAAACAUGAGGAUCACCCAUGUGGAAAGGAUCAACGUCGUUAGAAGGUGCAGAAAUAU” were 0.0474 µM and 0.022 µM. Taken in the same sequence, the figures for “AGACAUGAGGAUCACCCAUGUUGCUGUACAGGAGUUAAAGUCUAGGAUAUUGGGUCAGAAAGCGACAAGAAGGAGACACGCCAG” were 0.0112 µM and 0.00847 µM. On to “CCUUCAGAUGAGAAGGCCAUCUACGGCUGGACACGGCAGUAACAUGAGGAUCACCCAUGUUUAAUGGAGGAUAUCAACGGAAGC”, for which the “apparent Kd” value stood at 0.0123 µM under setting [3] and 0.00894 µM under setting [4]. Taken in the same sequence, the figures for “GCCAUAAUCUGAGGAUAUAGAGAGAUAAGGAAGCACAUGAGGAUCACCCAUGUCCGUGGUAUAGGCAAGAAGGCAGCUGGAAUC” were 0.0153 µM and 0.0157 µM.

Regarding “UAACCACCGCAGGAUAUGCUAUGUUCAGUGUCUGCAGAAGGGCGUACAUGAGGAUCACCCAUGUAGUGACCUCA”, the “apparent Kd” value was determined as 0.0952 µM under setting [1] and 0.11 µM under setting [2]. With “UCACGUCGCCGAGGAUAUGAUUACCGCUCUCCAUCAGAAGGCGGCGCGUGGUCCACAACAUGAGGAUCACCCAUGUCGAUUGAG”, the “apparent Kd” value by setting is: under setting [3], 0.0649 µM; under setting [4], 0.0107 µM. In the case of “AACGGUUUUUAGAAGGGCGUCAGGGACCUUGGACAUGAGGAUCACCCAUGUGUGCAGACACCUGCGCAGGAUAUAAGUUCUCUA”, the “apparent Kd” value is, setting by setting: under setting [1], 0.0126 µM; under setting [2], 0.00953 µM. For “UAAGUACGACAGAAGGGAUGAAAUUAUAACAAAUCAGGAUAUGUGAGUUACCAAUGCAAGCAUUACAUGAGGAUCACCCAUGUG”, the “apparent Kd” value stood at 0.0169 µM under setting [3] and 0.0101 µM under setting [4]. Taken in the same sequence, the figures for “CCAUGCGAUAUAGUGAUACAUGAGGAUCACCCAUGUAAAGUGAGAAGGCCAAAUUAAUACUAAGUGGAGGAUAUCAUCGUGAGC” were 0.053 µM and 0.0207 µM. On to “AUCAUGUAAGGAUAUGCCGAACCUGUUUUGUCGCGGUUAAAGCAGAAGGUACAUGAGGAUCACCCAUGUUAAAU”, for which the “apparent Kd” value reads like this: under setting [1], 0.0562 µM; under setting [2], 0.0544 µM. Consider “CUGGUUGCCGGUUGCGACACAUGAGGAUCACCCAUGUAUACCGAGGAUAUGUGGAGCUGUAGAUGACAGAAGGCGGUGAGUAUC”, for which the “apparent Kd” value by setting is: under setting [3], 0.0537 µM; under setting [4], 0.0381 µM. Consider “UCCUUUAGACAUGAGGAUCACCCAUGUAGCCUCACUGUUCGUAGAAGGACACCGCUGUUCAAGCUGUAGGAUAUACGGAGGAUC”, for which the “apparent Kd” value is 0.468 µM under setting [1] and 0.319 µM under setting [2].

With “UGUUUUAAAGAGGAUAUGACAACGGUUCCACCGUCAGAAGGCUUUACAUGAGGAUCACCCAUGUACUGGAGUGA”, the “apparent Kd” value reads like this: under setting [1], 0.0173 µM; under setting [2], 0.0819 µM.

With “CCCAAGCCAGCUGAUACCAGUGACGUGGUCAGAAUGUGCGACAUGAGGAUCACCCAUGUACACCCUUGGCAGCAGUAGAACGGUU”, the “apparent Kd” value under setting [5] was determined as 0.0144 µM and the “apparent Kd” value under setting [6] worked out at 0.0517 µM. Turning to “CGUAGGAUCGUGGAUACCAGUACCGCCCACGACAUGAGGAUCACCCAUGUAGGUAAUCUUUACCCUUGGCAGCCAUUUUUUUCUG”, the “apparent Kd” value is, setting by setting: under setting [7], 0.0456 µM; under setting [8], 0.0529 µM. Regarding “AUACACAGAGUUAGGAUAUCUACAUAAAACAAAAUAGAGAAGGAACAUGAGGAUCACCCAUGUAAUGAUCAAAC”, the “apparent Kd” value stood at 0.00999 µM under setting [1] and 0.00945 µM under setting [2]. Consider “AACCACAUGAGGAUCACCCAUGUGACCGCUCGAGGACCGGUACGGCCGCCACUCGUGGAGGGACUUAUGCGUUAUCCGGGUAAAU”, for which the “apparent Kd” value (designed as: ON switch for tryptophan, no ligand) was 0.0194 µM and the “apparent Kd” value (ligand present: tryptophan, designed as: ON switch for tryptophan) worked out at 0.0226 µM. Regarding “CCGACUCGCGUAGAGGAUAUGUAAUAAAAUACAUGAGGAUCACCCAUGUGAGACCGGGUGUCUCCACAGAAGGCUAUCGUGUCGUA”, the “apparent Kd” value under setting [3] amounted to 0.133 µM. As for “UGACUAAAGGAGAAGGGCCACUCCAUUACUUCGGCAGGAUAUCCAUAAACAUGAGGAUCACCCAUGUACAUACAUUGGACGGCG”, the “apparent Kd” value was found to be 0.00862 µM under setting [3] and 0.00773 µM under setting [4]. On to “AGACUUAGACAAGGAUAUGGUGAGGCCACCUUACAUGAGGAUCACCCAUGUCUAGAGAUCCUGUGCCAGAAGGUGUAGUUGGAC”, for which the “apparent Kd” value by setting is: under setting [3], 0.312 µM; under setting [4], 0.0757 µM.

Consider “AGUGGUGGGAAGGAUAUCUUCCGGCGUUAGCCUAGAGAAGGUCCCACAUGAGGAUCACCCAUGUUGACAUCGGU”, for which the “apparent Kd” value is, setting by setting: under setting [1], 0.373 µM; under setting [2], 0.183 µM. “CAAGCACCAACCGAUACCAGCUUAGUAGUAUGCUCAUUAAACAUGAGGAUCACCCAUGUGAGCCCUUGGCAGCGGAUUUCCCUGC”: the “apparent Kd” value reads like this: under setting [5], 0.0133 µM; under setting [6], 0.0207 µM. As for “CAUGUACUAGGAUAUACAAUCACUCGUCAGGCAGCGUUAACACAUGAGGAUCACCCAUGUAGAAGGAGUUUAAA”, the “apparent Kd” value under setting [1] came to 0.00874 µM and the “apparent Kd” value under setting [2] was 0.0082 µM. Taken in the same sequence, the figures for “GUUGAGGGCGUGCACAUGAGGAUCACCCAUGUUCUACCUAUCGAGGAUAUAUCUGUAGGAUCAGAAUAGAAGGCGAGCAAGGUC” were 0.0214 µM and 0.0148 µM. Consider “GGAUGGGUGGAAGGAUAUGAGCCCAGGACAUGAGGAUCACCCAUGUGUAGUUCAGUCUCUAAUUCUCAGAAGGUCCAGAUUCUA”, for which the “apparent Kd” value is, setting by setting: under setting [1], 0.0181 µM; under setting [2], 0.0215 µM.

As to “CUCAAACAUGAGGAUCACCCAUGUAAGGAUAUCCGUAAUAAAUUUGGUAAGAGGCGGCGGAGAAGGUACGCAGC”, the “apparent Kd” value under setting [1] is 0.0192 µM and the “apparent Kd” value under setting [2] was determined as 0.0179 µM. Take “CUCAGUGUGUAGAAGGUUUGCAUAGAAACAUCAAAAGGAUAUACAUGGUGAAGCCUUGAAACAUGAGGAUCACCCAUGUCUACG”: the “apparent Kd” value runs as follows: under setting [3], 0.632 µM; under setting [4], 0.392 µM. “GUAGUGCUAAGAGGAUAUACGUUCUGCACAUGAGGAUCACCCAUGUACAAGGAGCCCAACCGGCGGUAGAAGGCUUUGACAGGA”: the “apparent Kd” value reads like this: under setting [3], 0.0174 µM; under setting [4], 0.0113 µM.

Turning to “ACCUCAAUGGAUGAUACCAGCUCAAGGACGAACAUGAGGAUCACCCAUGUGACGUGGUGUAGCCCUUGGCAGCAUACUGACACCU”, the “apparent Kd” value amounted to 0.0394 µM under setting [7] and 0.0213 µM under setting [8]. Consider “AAAACUACAGAUACCUUAACAUGAGGAUCACCCAUGUGAGCUGAGGAUAUGUCCACGCUUUAAGGACAGAAGGCAGGAGCAUAG”, for which the “apparent Kd” value is, setting by setting: under setting [1], 0.0252 µM; under setting [2], 0.0369 µM. With “ACUCUAGAAUAGAAGGCCUGAGGAAGUAGUAAAGGAGGAUAUAUCAUACGAAAUUCACAUGAGGAUCACCCAUGUUGCGCAGAC”, the “apparent Kd” value is, setting by setting: under setting [3], 0.0212 µM; under setting [4], 0.0124 µM. For “GCAGUGCGUGAGGAUAUGUGAGUGAACACACACACAGAAGGCACAACAUGAGGAUCACCCAUGUUCCUGGUGCC”, the “apparent Kd” value by setting is: under setting [1], 0.00762 µM; under setting [2], 0.00795 µM. In the case of “GAGGAGUAGUAGUCCGACACAUGAGGAUCACCCAUGUUAUGGAGAAGGCCGGAUCUGAGUAGAGCGGAGGAUAUCCUGAAUUAA”, the “apparent Kd” value reads like this: under setting [3], 0.0267 µM; under setting [4], 0.0198 µM. Consider “UGAGUAAGCGAGGAUAUUGGGCGCGUACGUGGUCAAGAAGGCGCAACAUGAGGAUCACCCAUGUGCUUCUCUUG”, for which the “apparent Kd” value under setting [1] was 0.0157 µM and the “apparent Kd” value under setting [2] was determined as 0.0292 µM.

Regarding “AGACAUGGCGGAUAGGAUAUGUGGGCGUCUACAUGAGGAUCACCCAUGUUGCUCGGAUGCAAUCUACAGAAGGAUCGACCCAGUGC”, the “apparent Kd” value worked out at 0.106 µM under setting [3] and 0.0161 µM under setting [4]. For “GUGGGACAUGAGGAUCACCCAUGUGACGAUACCAGUCAAUUGAUGGACCCUUGGCAGCGUUGGUAUUGCGGGUAGGCGAGAUAAG”, the “apparent Kd” value is, setting by setting: under setting [7], 0.0432 µM; under setting [8], 0.0454 µM. For “CCGCAUAUGUGCCCAAUAUAACAUGAGGAUCACCCAUGUGGUAGAAGGAAUGCUCACGGCUCUCAUUAGGAUAUACCAGACUAU”, the “apparent Kd” value by setting is: under setting [3], 0.0182 µM; under setting [4], 0.0175 µM. Taken in the same sequence, the figures for “CGUAUUGCUCGUUAGGAUAUCCAAUCUGAAACAUGAGGAUCACCCAUGUAGCCAGCAUCACAUGAGGAGAAGGAACAAGAUAAACG” were 0.0166 µM and 0.00889 µM. Taken in the same sequence, the figures for “ACUAAACAUGAGGAUCACCCAUGUAAUUGAAGCUAAGGAUAUCAGAAGAAUGGUGAUUCAUGAGAAGGAAGCGAUU” were 0.0869 µM and 0.0586 µM.

As for “GUCAAAUGUCAGAAGGUAGUGAUGUACUAAGGCUAAGGAUAUGAAGAAAAGAAAAUUACCGUUGACAUGAGGAUCACCCAUGUC”, the “apparent Kd” value under setting [3] is 0.0138 µM and the “apparent Kd” value under setting [4] was 0.00986 µM.

Take “GUGCAGUUAUUAGGAUAUAAGACAUGGGACAUGAGGAUCACCCAUGUCGUAAGAAAUACCGUUGAUUAGAAGGAAUUCCGGCAC”: the “apparent Kd” value worked out at 1.01 µM under setting [3] and 0.283 µM under setting [4]. As for “ACCCGAGAUACAGGAUAUGCGUCCGCGUGAGCCAUGGUUAAAGCACAUGAGGAUCACCCAUGUUGGCAGAAGGGAAUCUCAUGA”, the “apparent Kd” value was 0.0537 µM under setting [1] and 0.0193 µM under setting [2].

As for “UACAAAGAAUAGGAUAUCGAGAGGUAAUUUGGGCGAGAAGGAUUCACAUGAGGAUCACCCAUGUAGGCGGAUCU”, the “apparent Kd” value by setting is: under setting [1], 0.0307 µM; under setting [2], 0.0409 µM. For “GGCGCUACGCCGGUACAUGAGGAUCACCCAUGUCCAUAUGUAAGAAGGUCUGGCGGGACGACAAAGAAGGAUAUUACAGAUUGC”, the “apparent Kd” value is 0.0337 µM under setting [3] and 0.0249 µM under setting [4]. Taken in the same sequence, the figures for “AGGUCCGGAGAGAAGGCCGACUUUGUAAUACACGGAGGAUAUCUACCACAUGAGGAUCACCCAUGUCCACACCGCAAGUUGUAA” were 0.015 µM and 0.0108 µM.

(Values after the EternaBench riboswitch data.)
